Rows were chosen to be rich in hits. Some 1.2% of all compounds tested hit in one or more screens of this group.
RAD52 anneal inh – RAD52 (human) annealing inhibition; inhibition, % at 18.7 µM; actives 0.46% (n = 360,000); P43351; AID 651710; recombinant RAD52 DNA annealing, FRET fluorescence;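 active = every replicate showing at least 50% inhibition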
AF4-AF9 inh – inhibitors of human MLL-AF4/AF9 interaction. P42568. inhibition, % at 10 µM. actives 0.47% (n = 350,000). AlphaScreen, biotin-AF4 peptide binding to FLAG-AF9;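 active = every replicate reaching a set inhibition limit, whatever the replicate mean, cut at about 25% in these data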;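 note: 0% = plate neutral control median and 100% = total signal loss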
Target sequence (P42568 whole entry, looked up): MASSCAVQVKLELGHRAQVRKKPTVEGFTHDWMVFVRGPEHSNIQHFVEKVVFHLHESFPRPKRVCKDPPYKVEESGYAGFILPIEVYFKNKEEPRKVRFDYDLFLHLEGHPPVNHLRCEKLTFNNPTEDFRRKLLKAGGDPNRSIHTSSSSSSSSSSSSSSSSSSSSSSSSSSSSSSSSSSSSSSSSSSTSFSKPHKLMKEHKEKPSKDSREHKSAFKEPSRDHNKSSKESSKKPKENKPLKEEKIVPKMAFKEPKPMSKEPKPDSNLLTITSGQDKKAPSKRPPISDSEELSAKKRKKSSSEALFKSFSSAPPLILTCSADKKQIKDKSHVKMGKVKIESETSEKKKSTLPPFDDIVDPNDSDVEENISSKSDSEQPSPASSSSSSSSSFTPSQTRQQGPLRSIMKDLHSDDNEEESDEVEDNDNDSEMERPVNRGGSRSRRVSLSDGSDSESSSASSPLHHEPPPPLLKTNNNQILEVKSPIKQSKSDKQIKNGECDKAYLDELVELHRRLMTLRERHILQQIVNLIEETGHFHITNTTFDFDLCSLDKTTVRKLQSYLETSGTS
NSD2 inh – NSD2 (human) methyltransferase inhibition | NSD2 peptide methylation, AlphaScreen, 120 min | actives 0.54% (n = 310,000) | O96028 | inhibition, % at 12.5 µM; in the data active = inhibition above about 50%
RAD54 inh – inhibitors of human RAD54 branch migration. Q92698. RAD54 Holliday junction branch migration, FAM/BHQ fluorescence. inhibition, % at 10.4 µM. actives 0.14% (n = 360,000). AID 602329;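 active = mean normalized replicate activity at least 40 and at least half of replicates scoring 40 or more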;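 note: 0% = median of neutral control wells and 100% = median of positive control wells; inhibitors cause a drop in the FAM fluorescence signal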
N-glyco inh – blocks N-linked glycosylation in D54 reporter cells; D54 ERlucT glycosylation luciferase reporter, 24 h; percent of 100 nM tunicamycin response; reporter increase, % at 12.5 µM; actives 0.23% (n = 360,000);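 active = mean luciferase reporter signal, scaled so untreated is 0 and the glycosylation-blocking control 100, at or above a set limit in every replicate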;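 note: luciferase carries N-glycosylation sites so blocking glycosylation raises the light; 0% = median of neutral control wells and 100% = median of 100 nM tunicamycin wells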
FN deposition inh – fibronectin deposition inhibition. AH1F fibroblasts, Alexa488-fibronectin deposition fluorescence, overnight. inhibition, % at 12.6 µM. actives 0.086% (n = 350,000). AID 743247;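 active = mean inhibition across replicates of 30% or more, regardless of how many single replicates reach that level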;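 note: positive control wells lacked labelled fibronectin entirely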
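Test system: AH1F fibroblast monolayer depositing Alexa488-labelled fibronectin into matrix. Input: 10000 cells per well. Technique: fluorescence, ex 485 nm, em 525 nm. Buffer or medium: DMEM plus 2% serum, read in PBS. Timing: 1 h cell adhesion before compound, then overnight fibronectin incubation. Compound: single dose, pinned. Read-out basis: inhibition from reduced deposited-fibronectin fluorescence.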
Numbers without * were called inactive; . = no result given.

SMILES	RAD52 anneal inh	AF4-AF9 inh	NSD2 inh	RAD54 inh	N-glyco inh	FN deposition inh
COc1cccc(C(=O)Nc2ccc3c(c2)C(=O)N(C)[C@@H]2CC[C@@H](CC(=O)NCC(F)(F)F)O[C@@H]2CO3)c1	-5.5	-1.0	.	5.9	.	-3.5
CC(C)NC(=O)N(C)C[C@@H]1Oc2ccc(NS(=O)(=O)c3ccc(Cl)cc3)cc2CC(=O)N([C@@H](C)CO)C[C@@H]1C	-4.4	36.2*	.	7.2	.	.
CCCCn1c(NC(=O)c2ccco2)c(S(=O)(=O)c2ccc(C)cc2)c2nc3ccccc3nc21	-89.6	-3.8	.	.	-1.1	-4.1
CCCC(=O)NC(c1ccc(C(C)C)cc1)c1ccc2cccnc2c1O (centres undefined)	-2.8	-1.4	1.2	4.2	-13.2	-8.5
O=C(NC1CCCCC1)c1ccc([N+](=O)[O-])o1	.	.	1.9	7.6	41.0*	.
Cc1ccc(Sc2ccc(CN3CCCC3)cc2[N+](=O)[O-])cc1	13.3	31.0*	24.9	5.9	-0.8	-1.4
O=S(=O)(c1cccs1)N1CCCCN2[C@H](CO)[C@H](c3ccc(C4=CCCCC4)cc3)[C@H]2C1	57.4*	-4.3	.	-3.2	.	.
CC(=O)Nc1ccc(OCCC[n+]2ccccc2)cc1	1.1	30.8*	-1.8	.	1.2	9.6
COc1ccc(NC(=O)N2C[C@@H](O)COC[C@H]3O[C@@H](CC(=O)NC4Cc5ccccc5C4)CC[C@@H]32)cc1	9.0	-2.9	.	-2.9	.	-0.8
C[C@@H]1CN([C@@H](C)CO)C(=O)c2cccc(NC(=O)c3ccncc3)c2O[C@H]1CN(C)Cc1ccc(Oc2ccccc2)cc1	-16.4	3.2	.	-5.7	.	.
COc1ccc2c3c([nH]c2c1)[C@H](CO)N(C(=O)CN(C)C)CC31CN(Cc2ccccc2)C1	55.2*	4.7	.	.	.	.
Cc1cccc(-c2nc(NCCN(C)C)c3ccccc3n2)c1	16.1	5.0	18.5	38.0	10.4	-5.7
CC[C@]12c3[nH]c4cc(CCC(=O)N(C)C)ccc4c3CCN1C(=O)[C@@H](CC(=O)NC/C=C(\C)CCC=C(C)C)C[C@@H]2C(=O)N1CCN(C(=O)c2ccco2)CC1	.	.	.	-14.7	31.0*	.
Cn1c(-c2ccccc2)c(/C=N/NC(=O)c2ccc(O)cc2)c2ccccc21	-43.4	-0.7	1.1	-2.7	53.9*	-11.3
CC(=Nc1ccc(C)cc1)c1sc2ccccc2c1O	.	.	-0.7	.	-14.3	-7.7
Cn1cnc([N+](=O)[O-])c1Oc1ccc2ccccc2c1	.	.	-0.1	.	46.8*	-8.5
CO[C@H]1CN(C)C(=O)c2cc(NC(=O)Nc3ccc(Cl)c(Cl)c3)ccc2OC[C@H](C)NC[C@H]1C	54.0*	.	.	29.2	.	1.0
COc1ccc(S(=O)(=O)N(C)C[C@H]2OCCCC[C@@H](C)Oc3ccc(NC(=O)Nc4ccc5c(c4)OCO5)cc3C(=O)N([C@@H](C)CO)C[C@H]2C)cc1	-16.2	3.3	.	-22.0	.	.
C[C@@H]1CCCCO[C@@H](CN(C)C(=O)Nc2ccc(F)cc2)[C@H](C)CN([C@@H](C)CO)C(=O)c2cc(NS(=O)(=O)c3ccc(F)cc3)ccc2O1	.	.	.	3.5	.	8.9
CCCC(=O)Nc1ccc2c(c1)C(=O)N(C)C[C@H](OC)[C@@H](C)CN(Cc1cncnc1)[C@H](C)CO2	7.4	-1.1	.	0.2	.	-4.3
COc1ccc(/C=N/Nc2cc(C)nc3ccc(OC)cc23)c(OC)c1	88.0*	16.2	-4.8	94.7*	-23.2	-3.0
Cc1noc(C)c1S(=O)(=O)N(C)C[C@H]1Oc2ccc(NC(=O)NC3CCCCC3)cc2CC(=O)N([C@@H](C)CO)C[C@@H]1C	6.3	0.1	.	1.9	.	0.9
O=C(NCc1ccccn1)[C@@H]1[C@@H](CO)[C@@H]2Cn3c(cccc3=O)[C@H]1N2CC1CCCCC1	57.3*	0.5	.	11.4	.	.
COc1cccc(CN2CCC3(CC2)CN(C(=O)Nc2ccc(F)cc2)[C@H](CO)c2c3c3ccc(OC)cc3n2C)c1	.	35.8*	.	.	.	.
CC1=NN(c2ccccc2)C(=O)C1/C=C1/NC(=S)NC1=O (centres undefined)	-35.9	2.0	0.4	-0.8	3.8	-10.0
COc1ccc(NC(=O)N2CCCCN3[C@H](CO)[C@@H](c4ccc(-c5ccccc5F)cc4)[C@@H]3C2)cc1	55.7*	-2.6	.	6.9	.	-14.4
C[C@@H]1CC=CCCNC(=O)[C@@H](C)N(C)C(=O)c2ccccc2O1 (mixture of isomers)	.	.	.	.	.	4.7

Bioassay records (PubChem BioAssay)
